40 compounds from PubChem BioAssay can be followed below.

Structures are written as SMILES. Active and inactive are the calls of the source.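 Rule for the calls, unless noted: active = duplicate-averaged activation above buffer control mean plus 5 SD of those controls; inactive = the rest.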

Chain of Potassium voltage-gated channel subfamily KQT member 1 (Homo sapiens) (P51787 whole entry, looked up): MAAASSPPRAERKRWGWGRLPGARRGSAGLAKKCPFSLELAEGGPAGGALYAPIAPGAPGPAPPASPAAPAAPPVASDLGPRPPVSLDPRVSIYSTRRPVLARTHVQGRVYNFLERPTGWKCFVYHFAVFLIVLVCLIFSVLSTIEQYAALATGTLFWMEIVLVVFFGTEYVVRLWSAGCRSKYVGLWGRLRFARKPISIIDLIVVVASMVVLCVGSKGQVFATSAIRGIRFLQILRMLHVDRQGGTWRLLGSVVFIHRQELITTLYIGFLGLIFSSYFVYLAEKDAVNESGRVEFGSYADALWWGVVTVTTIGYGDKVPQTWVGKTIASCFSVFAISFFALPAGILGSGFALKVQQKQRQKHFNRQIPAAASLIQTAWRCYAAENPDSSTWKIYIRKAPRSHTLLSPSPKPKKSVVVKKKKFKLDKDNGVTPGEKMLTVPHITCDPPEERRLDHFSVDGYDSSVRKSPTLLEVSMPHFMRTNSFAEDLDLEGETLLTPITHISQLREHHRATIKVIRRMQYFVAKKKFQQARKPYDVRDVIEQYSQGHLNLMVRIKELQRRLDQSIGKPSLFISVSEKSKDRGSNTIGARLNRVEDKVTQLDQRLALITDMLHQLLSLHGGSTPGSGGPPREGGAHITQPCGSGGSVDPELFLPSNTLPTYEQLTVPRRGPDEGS

Tested on in the first test: not listed separately
As to the kind of experiment: nonspecific flux increase, KCNQ1-free cells – parental CHO cells, counter-screen for KCNQ1 potentiator project (AID 493006). Particulars: parental CHO-K1 cells, FluxOR thallium flux, at 10 µM; active compounds read high. A digest of the protocol:
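Test system: parental CHO-K1 cells, FluxOR dye-loaded / Probe or stimulus: potassium plus thallium depolarizing stimulus, 5x stock 12.5 mM K2SO4, Tl2SO4 / Timing: overnight 37 °C plating, 90 min dye, 20 min dark compound / Measured by: kinetic thallium-flux fluorescence / Read-out: max-minus-min fluorescence over baseline, percent of buffer-to-R-L3 span / Benchmarks: buffer and R-L3 controls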
`Cc1ccccc1NC(=O)C(=O)NNC(=O)COc1ccc2ccccc2c1`: the activation is 232% (active).

Turning to `CCOC(=O)c1c(NC(=O)C(C)N2CCN(C(=O)c3ccco3)CC2)sc2c1CCCC2` (stereo not given), the outcome was inactive.

Regarding `CC(=O)N/C(=C/c1ccc2c(c1)OCO2)C(=O)O`, the result was inactive.

As for `CCOC(=O)C(=NCC1CCCO1)NNc1ccccc1Cl` (stereo not given), the result was inactive.

In the case of `CC(C)(C)NC(=O)C(=O)NNC(=O)c1cccc(Br)c1`, the activation was 242% (active).

With `Cc1ccc(-c2c(C(=O)O)c3ccccc3[nH]c2=O)cc1`, the outcome was inactive.

In the case of `O=C(NCCN1CCOCC1)[C@H](Cc1ccccc1)N1C(=O)c2ccccc2C1=O`, the result was inactive.

In the case of `Cc1ccc2c(c1)c(C)c(C)n2CC(O)CN1CCCCC1C` (stereo not given), the result was inactive.

For `O=c1[nH]c2ccc(Cl)cc2c(-c2ccccc2)c1N1CCN(CCO)CC1`, the result was inactive.

Regarding `CCOC(=O)c1ccccc1N1C(=O)CSC1=S`, the outcome was inactive.

As for `CCSc1nc2c(sc3ccccc32)c(=O)n1C(C)C`, the activation is 310% (active).

Turning to `O=C(CNC(=O)C(c1ccccc1)c1ccccc1)N/N=C/c1ccc(O)cc1O`, the outcome was inactive.

On to `Cc1cccc(OCC(=O)O/N=C(\N)c2ccc(Cl)cc2)c1`, for which the result was inactive.

Turning to `CC1Oc2ccccc2OC1(O)c1ccccn1` (stereo not given), the activation was 142% (active).

`Cc1ccc(C)c(NC(=S)N(Cc2ccco2)C(C)c2cccs2)c1` (stereo not given): the outcome was inactive.

As to `O=C(NC(=S)Nc1cccnc1)c1cc2ccccc2o1`, the activation was 184% (active).

As to `CCOC(=O)c1sc2ncnc(NCc3ccco3)c2c1C`, the activation is 332% (active).

As for `O=c1oc2cc(OCCO)ccc2c2c1CCCC2`, the outcome was inactive.

Consider `O=C(c1ccccc1)N1CCC(CC2CC(c3ccc(Cl)cc3)=NO2)(C(=O)NCC2CCCCC2)CC1` (stereo not given), for which the outcome was inactive.

Turning to `CCc1ccc(NC(=O)CSc2nc3ccsc3c(=O)n2CCC(=O)O)cc1`, the activation is 148% (active).

With `CC(CCc1ccccc1)NC(=O)COc1cc(F)ccc1[N+](=O)[O-]` (stereo not given), the result was inactive.

In the case of `O=C(NC(=S)N1CCCCCC1)c1ccccc1`, the outcome was inactive.

As to `CCCc1cc(=O)n2[nH]cc(-c3ccc(Cl)cc3)c2n1`, the activation is 168% (active).

As for `COc1cc(/C=N/Nc2snc(SC)c2C#N)ccc1O`, the result was inactive.

On to `O=Cc1ccc2noc(-c3ccc(Cl)cc3)c2c1`, for which the result was inactive.

Turning to `CC(=O)c1ccc(OCc2cc(C(=O)N3CC[C@@H]4CCCC[C@H]4C3)no2)cc1`, the activation is 144% (active).

As to `COc1cccc(C(=O)NNC(=O)C(=O)Nc2ccc(C)c(Cl)c2)c1`, the activation is 278% (active).

Turning to `CCS(=O)(=O)Nc1ccc(C(=O)CC2(O)C(=O)Nc3ccccc32)cc1` (stereo not given), the outcome was inactive.

Regarding `C=CCNc1nnc(SCC(=O)N2CCC(C(N)=O)CC2)s1`, the outcome was inactive.

`CCOCC(=O)Nc1ccc2c(c1)N(S(=O)(=O)c1cccs1)CCC2`: the outcome was inactive.

As for `O=C(NC(=S)Nc1ccccc1)c1cc(-c2ccccc2)nc2ccccc12`, the activation is 158% (active).

For `CN(C)c1ccc(NC(=O)COC(=O)c2cc(Cl)ccc2[N+](=O)[O-])cc1`, the result was inactive.

`CCN(c1ccccc1)S(=O)(=O)c1ccc(OC)c(OC)c1`: the activation was 167% (active).

Turning to `CC(C)Cc1ccc(C(C)C(=O)Nc2ccc(O)cc2)cc1` (stereo not given), the result was inactive.

Turning to `CCOC(=O)Cn1nc(-c2ccc(F)cc2)cc(Cc2ccccc2)c1=O`, the result was inactive.

Take `Cc1nc2sc(C(c3ccccc3)N3CCN(C(=O)c4ccco4)CC3)c(O)n2n1` (stereo not given): the outcome was inactive.

On to `O=C(Nc1ccc(N2CCCCC2)cc1)c1cccnc1Cl`, for which the result was inactive.

On to `Cc1ccccc1OCC(=O)N=Nc1c(O)n(C)c2ccccc12`, for which the activation was 188% (active).

Take `COC(=O)c1c(N)sc2c1CCN(c1ncc(C(F)(F)F)cc1Cl)C2`: the result was inactive.

Turning to `CC(=O)Nc1ccc(NC(=O)c2cccc(C(=O)OC(C)C)n2)cc1`, the outcome was inactive.

A further test concerns the target Potassium voltage-gated channel subfamily KQT member 1 (Homo sapiens) (UniProt P51787). As to the kind of experiment: enhancement of KCNQ1 channel thallium flux – FluxOR thallium flux, CHO cells, duplicates, confirmation (AID 493007;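 active = potentiation averaged over duplicate wells exceeding buffer-only control mean by more than 3 SD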;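 for outcome: cells depolarized by a potassium plus thallium sulfate stimulus after compound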;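 for potentiation: 0% = buffer-only wells and 100% = R-L3 activator control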). Particulars: KCNQ1 cell line, FluxOR thallium flux fluorescence, at 10 µM; active compounds read high, % of reference activator effect, buffer zero. The method in brief:
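Assay system: CHO cells carrying KCNQ1 | Controls: Buffer and R-L3 controls | Schedule: FluxOR dye loading 90 min, compound exposure 20 min, room temperature | Read-out: Baseline-normalized fluorescence change, percent of buffer-to-R-L3 range | Replicates: Each compound tested in duplicate | Technique: Kinetic thallium influx fluorescence with FluxOR dye, 10 s baseline, 110 s post-stimulus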
Consider `Cc1ccccc1NC(=O)C(=O)NNC(=O)COc1ccc2ccccc2c1`, for which the potentiation was 93.5% (active).

Turning to `CCOC(=O)c1c(NC(=O)C(C)N2CCN(C(=O)c3ccco3)CC2)sc2c1CCCC2` (stereo not given), the potentiation was 53% (active).

Consider `CC(=O)N/C(=C/c1ccc2c(c1)OCO2)C(=O)O`, for which the result was inactive.

`CCOC(=O)C(=NCC1CCCO1)NNc1ccccc1Cl` (stereo not given): the outcome was inactive.

As for `CC(C)(C)NC(=O)C(=O)NNC(=O)c1cccc(Br)c1`, the potentiation is 34% (active).

Take `Cc1ccc(-c2c(C(=O)O)c3ccccc3[nH]c2=O)cc1`: the outcome was inactive.

On to `O=C(NCCN1CCOCC1)[C@H](Cc1ccccc1)N1C(=O)c2ccccc2C1=O`, for which the potentiation was 26% (active).

As to `Cc1ccc2c(c1)c(C)c(C)n2CC(O)CN1CCCCC1C` (stereo not given), the outcome was inactive.

For the compound `O=c1[nH]c2ccc(Cl)cc2c(-c2ccccc2)c1N1CCN(CCO)CC1`, the result was inactive.

Consider `CCOC(=O)c1ccccc1N1C(=O)CSC1=S`, for which the result was inactive.

`CCSc1nc2c(sc3ccccc32)c(=O)n1C(C)C`: the potentiation is 206% (active).

Consider `O=C(CNC(=O)C(c1ccccc1)c1ccccc1)N/N=C/c1ccc(O)cc1O`, for which the result was inactive.

As for `Cc1cccc(OCC(=O)O/N=C(\N)c2ccc(Cl)cc2)c1`, the result was inactive.

In the case of `CC1Oc2ccccc2OC1(O)c1ccccn1` (stereo not given), the potentiation is 26.5% (active).

For `Cc1ccc(C)c(NC(=S)N(Cc2ccco2)C(C)c2cccs2)c1` (stereo not given), the outcome was inactive.

On to `O=C(NC(=S)Nc1cccnc1)c1cc2ccccc2o1`, for which the potentiation is 35% (active).

As to `CCOC(=O)c1sc2ncnc(NCc3ccco3)c2c1C`, the potentiation is 152% (active).

Turning to `O=c1oc2cc(OCCO)ccc2c2c1CCCC2`, the outcome was inactive.

Turning to `O=C(c1ccccc1)N1CCC(CC2CC(c3ccc(Cl)cc3)=NO2)(C(=O)NCC2CCCCC2)CC1` (stereo not given), the result was inactive.

Turning to `CCc1ccc(NC(=O)CSc2nc3ccsc3c(=O)n2CCC(=O)O)cc1`, the potentiation was 33% (active).

Regarding `CC(CCc1ccccc1)NC(=O)COc1cc(F)ccc1[N+](=O)[O-]` (stereo not given), the result was inactive.

Take `O=C(NC(=S)N1CCCCCC1)c1ccccc1`: the outcome was inactive.

With `CCCc1cc(=O)n2[nH]cc(-c3ccc(Cl)cc3)c2n1`, the potentiation is 36% (active).

Consider `COc1cc(/C=N/Nc2snc(SC)c2C#N)ccc1O`, for which the result was inactive.

Turning to `O=Cc1ccc2noc(-c3ccc(Cl)cc3)c2c1`, the outcome was inactive.

Consider `CC(=O)c1ccc(OCc2cc(C(=O)N3CC[C@@H]4CCCC[C@H]4C3)no2)cc1`, for which the potentiation is 49% (active).

`COc1cccc(C(=O)NNC(=O)C(=O)Nc2ccc(C)c(Cl)c2)c1`: the potentiation was 99% (active).

For `CCS(=O)(=O)Nc1ccc(C(=O)CC2(O)C(=O)Nc3ccccc32)cc1` (stereo not given), the result was inactive.

As for `C=CCNc1nnc(SCC(=O)N2CCC(C(N)=O)CC2)s1`, the outcome was inactive.

Take `CCOCC(=O)Nc1ccc2c(c1)N(S(=O)(=O)c1cccs1)CCC2`: the result was inactive.

With `O=C(NC(=S)Nc1ccccc1)c1cc(-c2ccccc2)nc2ccccc12`, the potentiation is 75% (active).

For `CN(C)c1ccc(NC(=O)COC(=O)c2cc(Cl)ccc2[N+](=O)[O-])cc1`, the outcome was inactive.

For `CCN(c1ccccc1)S(=O)(=O)c1ccc(OC)c(OC)c1`, the potentiation is 150% (active).

As for `CC(C)Cc1ccc(C(C)C(=O)Nc2ccc(O)cc2)cc1` (stereo not given), the outcome was inactive.

Consider `CCOC(=O)Cn1nc(-c2ccc(F)cc2)cc(Cc2ccccc2)c1=O`, for which the outcome was inactive.

Consider `Cc1nc2sc(C(c3ccccc3)N3CCN(C(=O)c4ccco4)CC3)c(O)n2n1` (stereo not given), for which the outcome was inactive.

For the compound `O=C(Nc1ccc(N2CCCCC2)cc1)c1cccnc1Cl`, the outcome was inactive.

With `Cc1ccccc1OCC(=O)N=Nc1c(O)n(C)c2ccccc12`, the potentiation was 42% (active).

On to `COC(=O)c1c(N)sc2c1CCN(c1ncc(C(F)(F)F)cc1Cl)C2`, for which the result was inactive.

As to `CC(=O)Nc1ccc(NC(=O)c2cccc(C(=O)OC(C)C)n2)cc1`, the outcome was inactive.
